The source made the active and inactive calls. No cut-off for these calls is given here.
Columns and labels:
Assay type in all cases: cell-based
[1] = Activation of Wnt/beta-catenin signaling pathway in HEK293T cells in presence of Wnt3a-conditioned medium incubated for 6 hrs by luciferase reporter gene assay; conditions: Homo sapiens; HEK-293T
Summary of the method: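 HEK293T cells were grown in DMEM with 10% heat-inactivated FBS at 37 °C in 5% CO2. Cells were seeded in 24-well plates and lipofected with 250 ng total plasmid per well: 20 ng TOPFlash, 25 ng EGFP-C1, and LacZ plasmid as filler. Luciferase luminescence was normalized to lysate GFP fluorescence. The value reported is the concentration doubling Wnt activation.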

[2] = Activation of Wnt/beta-catenin signaling pathway in HEK293T cells assessed as increase in NKD1 expression at 5 to 20 uM in presence of Wnt3a-conditioned medium incubated for 6 hrs by quantitative real time PCR analysis; conditions: Homo sapiens, HEK-293T
Summary of the method: (§1)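 HEK293T cells were grown in DMEM with 10% (v/v) heat-inactivated FBS at 37 °C in 5% CO2/95% air. Cells were exposed to compound together with control medium or Wnt3a-conditioned medium for 6 h.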

[3] = Activation of Wnt/beta-catenin signaling pathway in HEK293T cells assessed as increase in Axin-2 expression at 5 to 20 uM in presence of Wnt3a-conditioned medium incubated for 6 hrs by quantitative real time PCR analysis; conditions: Homo sapiens, HEK-293T; summary of the method: as §1
[4] = Activation of Wnt/beta-catenin signaling pathway in HEK293T cells preincubated for 1 hr followed by Wnt3a stimulation and subsequent addition of compound measured after 6 hrs by luciferase reporter gene assay; conditions: Homo sapiens; HEK-293T

SMILES | CD [1] | further results
CCc1cccc2c1N(C)Cc1cc(OCc3ccc(-n4cccn4)cn3)c(OCc3ccc(-n4cccn4)cn3)cc1-2 | inactive | –
C=Cc1cccc2c1N(C)Cc1cc(O)c(O)cc1-2 | 10 µM | –
CCOc1cc2c(cc1OCC)-c1cccc(CC)c1N(C)C2 | 5 µM | –
CCc1cccc2c1N(C)Cc1cc(OCc3cc(C)n(C)n3)c(OCc3cc(C)n(C)n3)cc1-2 | inactive | –
CCc1cccc2c1N(C)Cc1cc(OCc3cc4cc(Cl)ccc4s3)c(OCc3cc4cc(Cl)ccc4s3)cc1-2 | inactive | Activity [2]: inactive; Activity [3]: inactive
CCc1cccc2c1N(C)Cc1cc(OCc3ccc(-c4ccccc4C(=O)OC)cc3)c(OCc3ccc(-c4ccccc4C(=O)OC)cc3)cc1-2 | inactive | Activity [2]: inactive; Activity [3]: inactive
NCCn1cc(COc2cccc(OCc3cn(CCN)nn3)c2)nn1 | – | Activity [1]: Active
CCc1cccc2c1N(C)Cc1cc(OCc3cc(C)nn3C)c(OCc3cc(C)nn3C)cc1-2 | inactive | –
CCc1cccc2c1N(C)Cc1cc3c(cc1-2)OCO3 | 5 µM | –
CCc1cccc2c1N(C)Cc1cc(OCc3cn(CCNC(=O)CCCC[C@@H]4SC[C@@H]5NC(=O)N[C@@H]54)nn3)c(OCc3cn(CCNC(=O)CCCC[C@@H]4SC[C@@H]5NC(=O)N[C@@H]54)nn3)cc1-2 | – | CD [4]: 0.325 µM
CCc1cccc2c1N(C)Cc1cc(OCc3cc(OC)cc(OC)c3)c(OCc3cc(OC)cc(OC)c3)cc1-2 | inactive | –
C=Cc1cccc2c1N(C)Cc1cc(OCC)c(OCC)cc1-2 | inactive | –
C#CCOc1cc2c(cc1OCC#C)-c1cccc(CC)c1N(C)C2 | 5 µM | –
NCCn1cc(COc2ccccc2OCc2cn(CCN)nn2)nn1 | – | Activity [1]: Active
CCc1cccc2c1N(C)Cc1cc(OC)c(OC)cc1-2 | 2.5 µM | –
O=C(O)CCCC[C@@H]1SC[C@@H]2NC(=O)N[C@@H]21 | – | Activity [1]: inactive
CCc1cccc2c1N(C)Cc1cc(OCc3cn(CCNC(C)=O)nn3)c(OCc3cn(CCNC(C)=O)nn3)cc1-2 | 2.5 µM | Activity [2]: Active; Activity [3]: Active
C=Cc1cccc2c1N(C)Cc1cc3c(cc1-2)OCO3 | inactive | –
[N-]=[N+]=NCCNC(=O)CCCC[C@@H]1SC[C@@H]2NC(=O)N[C@@H]21 | – | Activity [1]: inactive
CCc1cccc2c1N(C)Cc1cc(OCc3cn(CCN)nn3)c(OCc3cn(CCN)nn3)cc1-2 | 1.25 µM | Activity [2]: Active; Activity [3]: Active
O=C1N[C@H]2[C@H](CS[C@H]2CCCCC(=O)ON2C(=O)CCC2=O)N1 | – | Activity [1]: inactive
CCc1cccc2c1N(C)Cc1cc(O)c(O)cc1-2 | 5 µM | –
